Results reported in article PMC5221563 (Molecular cancer therapeutics, 2016).
Read-outs that look alike come from different tables or passages of the source.

Legend:
[1] = tested on: CD44+/CD133+/EpCAM+ MiaPaCa-2 CSC tumors; assay: MiaPaCa-2 CSC subcutaneous xenograft; format: in vivo, ICR-SCID mice
Procedure, shortened: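 CD44+/CD133+/EpCAM+ MiaPaCa-2 cells, isolated by FACS, were kept in serum-free sphere medium (1:1 DMEM/F-12K with B27 and N2). 1×10^6 cells were implanted subcutaneously on both flanks of 4-week-old female ICR-SCID mice. Growth was confirmed in one mouse after 2–3 weeks. Tumor-bearing mice were then randomized into 2 groups of 6: vehicle control or treatment.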

[2] = tested on: PARP cleavage in MiaPaCa-2 cells; assay: Western blot for PARP cleavage; format: cell-based, human; settings: 72 hrs
Procedure, shortened: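 1×10^6 MiaPaCa-2 cells were grown overnight in 100 mm dishes to ~50% confluence. They were exposed to the indicated test compound concentrations for 72 hrs. Protein was extracted, separated by SDS-PAGE and western blotted with a PARP antibody, using β-actin as the loading control.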

MiaPaCa-2 cells [3] = assay: Clonogenic assay, combination treatment; format: cell-based, human; settings: MiaPaCa-2, combination with gemcitabine or oxaliplatin
Procedure, shortened: (§1)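 Cells were seeded at 50,000 per well in six-well plates and allowed to attach for 24 hrs. They were then exposed for 72 hrs to test compound, gemcitabine, oxaliplatin or a combination. Afterwards, 1,000 cells per condition were re-seeded in 100 mm dishes and grown. Colonies were stained, counted and photographed.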

L3.6pl PDAC tumors = assay: L3.6pl subcutaneous xenograft; format: in vivo
Procedure, shortened: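 Four-week-old female ICR-SCID mice: 10 per group were trocared bilaterally s.c. with ~50 mg L3.6pl tumor fragments, then randomised. Treatment was diluent or test compound 140 mg/kg i.v., 5 times per week for 4 weeks. At day 21 the control arm got 140 mg/kg i.v. once daily, 5 days a week, for one more week. Tumor weight, body weight and side effects were tracked; excised tumors were H&E stained.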

Tolerability in mice = format: in vivo; settings: 200 mg/kg daily administered either intravenously or orally
L3.6pl cells [4] = assay: Clonogenic assay, combination treatment; format: cell-based; settings: combination with gemcitabine or oxaliplatin
Procedure, shortened: as §1

[5] = tested on: p-PAK4 and group I PAKs in DU-145 prostate cancer cell line; assay: PAK isoform phosphorylation in DU-145 cells; format: cell-based; settings: sub-IC50 amount
multi-drug transporters [6] = assay: Multi-drug transporter substrate status; format: in vitro ADME; settings: data not shown
MiaPaCa-2 cells [7] = assay: MTT isobologram synergy analysis; format: cell-based, human; settings: MiaPaCa-2, KPT-9274 (60, 120 or 180 nM) with oxaliplatin (2, 4 or 8 μM), 72 hrs
Procedure, shortened: (§2)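 Cells at 5,000 per well in 96-well plates were treated after 24 hrs with test compound (60, 120 or 180 nM), a chemotherapy partner, or both for 72 hrs. The MTT read-out used 5 mg/mL reagent for 2 hrs, formazan dissolved in DMSO and absorbance at 595 nm. Mean absorbance went into isobologram analysis, and the combination index was calculated.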

L3.6pl cells [8] = assay: Annexin V FITC apoptosis, combination treatment; format: cell-based; settings: combination with gemcitabine or oxaliplatin, 96 hrs
Procedure, shortened: (§3)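 Human PDAC cells plated at 50,000 per well in six-well plates. After 24 hrs, exposed for 96 hrs to test compound, gemcitabine, oxaliplatin, or test compound plus either drug. Cells trypsinized; equal numbers stained with Annexin V FITC and propidium iodide per kit protocol. Analysed by flow cytometry.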

MiaPaCa-2 cells [9] = assay: Annexin V FITC apoptosis, combination treatment; format: cell-based, human; settings: MiaPaCa-2, combination with gemcitabine or oxaliplatin, 96 hrs
Procedure, shortened: as §3

L3.6pl cells [10] = assay: MTT isobologram synergy analysis; format: cell-based; settings: 72 hrs
Procedure, shortened: as §2

[11] = molecular target: PAK4-vimentin interaction (Homo sapiens, UniProt O96013); assay: Co-immunoprecipitation of PAK4 and vimentin; format: cell-based; settings: vs control treatment
PAK4-vimentin interaction, sequence (O96013 whole entry): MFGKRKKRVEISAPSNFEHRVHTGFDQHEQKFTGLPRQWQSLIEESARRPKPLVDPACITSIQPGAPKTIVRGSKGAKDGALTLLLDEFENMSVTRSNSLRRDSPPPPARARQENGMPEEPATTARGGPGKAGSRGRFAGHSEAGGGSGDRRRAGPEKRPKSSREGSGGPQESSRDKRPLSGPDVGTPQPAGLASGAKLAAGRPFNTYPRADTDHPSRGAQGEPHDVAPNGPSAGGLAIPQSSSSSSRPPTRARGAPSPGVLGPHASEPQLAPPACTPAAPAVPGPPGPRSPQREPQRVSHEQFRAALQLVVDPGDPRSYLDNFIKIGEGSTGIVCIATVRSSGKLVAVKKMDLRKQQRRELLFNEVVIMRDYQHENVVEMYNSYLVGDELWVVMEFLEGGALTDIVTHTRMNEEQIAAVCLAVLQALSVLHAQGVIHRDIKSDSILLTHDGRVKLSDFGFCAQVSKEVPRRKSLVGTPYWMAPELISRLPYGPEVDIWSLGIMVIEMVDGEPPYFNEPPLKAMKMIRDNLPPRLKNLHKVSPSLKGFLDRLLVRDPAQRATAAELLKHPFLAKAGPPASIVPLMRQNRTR
Procedure, shortened: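 Lysates (200 micro gram protein) from control or test-compound-treated cells were immunoprecipitated with PAK4 or vimentin antibodies. The immunoprecipitates were resolved on a 10% gel, western blotted and probed with anti-PAK4 or anti-vimentin antibodies, with loading and internal controls. Two independent experiments were run.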

AsPC-1 tumors = assay: AsPC-1 subcutaneous xenograft; format: in vivo, ICR-SCID mice; settings: KPT-9274 single agent, p < 0.05
[12] = tested on: PAK4, p-PAK4, cyclin D1, p-PAK2 in MiaPaCa-2 cells; assay: Western blot of PAK4 and related signaling; format: cell-based, human
Procedure, shortened: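 MiaPaCa-2 cells (1×10^6 per 100 mm dish, ~50% confluent) were exposed to test compound for 72 hrs. Protein was extracted and western blotted, and blots were probed for p-PAK4 and p-PAK2 with β-actin as the loading control. Blots are representative of two independent experiments.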

[13] = clinical trial NCT00932126; cited from earlier work
multi-drug transporters [14] = settings: cited from earlier work
PAK4 = PAK4 (Homo sapiens, UniProt O96013); settings: cited from earlier work
PAK4, sequence (O96013 whole entry): as above

[15] = 140 mg/kg IV, 5 days per week, SCID mice

## Nc1ccn([C@@H]2O[C@H](CO)[C@@H](O)C2(F)F)c(=O)n1 [gemcitabine, reference compound]
[1]; 50 mg/kg i.p.
  response of CSC tumors: do not respond

## Nc1ccc(/C=C/C(=O)NCc2cc3cc(-c4ccc(C(=O)N5CCC(F)(F)CC5)cc4)cc(-c4ccc(F)cc4)c3o2)cn1 [KPT-9274]
[2]
  PARP cleavage (western blot): significant PARP cleavage
MiaPaCa-2 cells [3]
  colony formation, combination vs single agents alone: inhibition of colony formation
L3.6pl PDAC tumors; 140 mg/kg IV per day from day 21, 3 doses
  effect on large established tumors (control group, mean tumor 1500 mg): regress large established tumors
L3.6pl PDAC tumors; [15]
  anti-tumor activity on L3.6pl tumors: completely eliminated
  outward signs of toxicity, body weight loss: did not see any outward signs of toxicity, body weight loss
Tolerability in mice
  tolerability in mice: well tolerated
L3.6pl cells [4]
  colony formation, combination vs single agents alone: inhibition of colony formation
[5]
  p-PAK4 versus group I PAKs: selective inhibition of p-PAK4 sparing other group I PAKs
multi-drug transporters [6]
  substrate of the multi-drug transporters: not a substrate of the multi-drug transporters
MiaPaCa-2 cells [7]
  combination index (CI): < 1
L3.6pl cells [8]
  apoptosis, combination vs either single agent alone: statistically significant enhancement in apoptosis
MiaPaCa-2 cells [9]
  apoptosis, combination vs either single agent alone: statistically significant enhancement in apoptosis
[1]; 140 mg/kg once daily i.v.
  suppression of CSC tumors: almost complete suppression of CSC tumors
L3.6pl cells [10]; KPT-9274 (60, 120 or 180 nM) with gemcitabine (10, 20 or 40 nM)
  combination index (CI): < 1
L3.6pl cells [10]; KPT-9274 (60, 120 or 180 nM) with oxaliplatin (2, 4 or 8 μM)
  combination index (CI): < 1
[11]
  PAK4-vimentin interaction (co-immunoprecipitation): disruption of PAK4-vimentin interaction
AsPC-1 tumors
  tumor growth, AsPC-1 xenograft: statistically significant inhibition of tumor growth
[12]
  p-PAK2 level (western blot): without effecting
  p-PAK4 level (western blot): reduced

## Cc1nc(Nc2n[nH]c3c2CN(C(=O)N[C@H](CN(C)C)c2ccccc2)C3(C)C)c2sccc2n1 [PF-03758309]
[13]
  human bioavailability: < 1%
multi-drug transporters [14]
  substrate of the multi-drug transporters: substrate of the multi-drug transporters

## COc1nc(NCCc2c[nH]c3ccccc23)nc(Nc2ccc3[nH]ncc3c2)n1 [KY-04031]
PAK4
  binding affinity towards PAK4: very low binding affinity
